MC4R barr agon = human MC4R agonism via beta-arrestin. P32245. U2OS MC4R beta-arrestin complementation, luminescence; percent of melanotan II response, DMSO zero. activation, % at 8.9 µM. actives 0.98% (n = 360,000);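 active = activation above a per-plate cutoff, the mean activation of sample wells on that plate plus 3 SD, cut at about 8% in these data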
Target sequence (P32245 whole entry, looked up): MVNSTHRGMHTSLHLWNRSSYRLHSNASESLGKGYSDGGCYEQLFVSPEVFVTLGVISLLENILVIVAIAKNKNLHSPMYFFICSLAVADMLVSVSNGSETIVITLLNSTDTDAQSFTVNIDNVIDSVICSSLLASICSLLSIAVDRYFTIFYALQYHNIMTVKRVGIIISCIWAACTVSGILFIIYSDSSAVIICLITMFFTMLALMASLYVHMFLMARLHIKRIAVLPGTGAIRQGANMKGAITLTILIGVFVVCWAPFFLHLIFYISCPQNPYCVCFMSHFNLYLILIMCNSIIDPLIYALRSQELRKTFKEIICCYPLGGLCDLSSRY
MsrA inh = inhibitors of bovine MsrA; purified bovine MsrA, absorbance read-out; inhibition, % at 15.5 µM; actives 0.75% (n = 360,000); AID 651718; in the data active = inhibition above about 4.5%;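 note: 0% = vehicle wells with enzyme and 100% = reference inhibitor wells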
MsrA act = activators of bovine methionine sulfoxide reductase A; purified bovine MsrA, absorbance read-out; activation, % at 10.6 µM; actives 0.3% (n = 360,000); AID 602163; in the data active = activation above about 7.5%;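 note: 0% = vehicle and 100% = reference activator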
MC4R antag cAMP = antagonists of human melanocortin 4 receptor (MC4R); P32245; MC4R-expressing cells, MTII-stimulated cAMP, LANCE TR-FRET; inhibition, % at 6.5 µM; actives 0.48% (n = 360,000); AID 540295;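 active = inhibition above its plate's cutoff, the mean of tested wells on that plate plus 3 SD, cut at about 29% in these data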;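 note: 0% = Melanotan II alone and 100% = Melanotan II plus saturating MCL0020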
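material = U2OS cells stably expressing human melanocortin 4 receptor (MC4R) | also added = Melanotan II challenge | dosing = single nominal compound dose of 6.5 µM | detection = TR-FRET with Eu-cAMP and labeled anti-cAMP, 671 nm | replication = singlicate | timing = compound 30 min, challenge 1 h, detection 1 h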
cAMP nonselect = counter-screen for MC4R antagonists: nonselective cAMP signaling inhibitors; shares compounds with MC4R antag cAMP; parental U2OS, forskolin cAMP, LANCE TR-FRET; inhibition, % at 6.5 µM; actives 26% (n = 1,600);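 active = mean inhibition over triplicates above the low-control well mean plus 3 SD, set per campaign, cut at about 13% in these data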;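 note: signal is single emission at 671 nm which falls as cellular cAMP rises; 0% = forskolin-stimulated wells and 100% = buffer without forskolin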
MC4R cAMP antag = human MC4R cAMP antagonism confirmation; shares compounds with MC4R antag cAMP; MC4R-expressing cells, MTII-stimulated cAMP, TR-FRET; inhibition, % at 6.5 µM; actives 27% (n = 1,600); AID 602195; in the data active = inhibition above about 29%;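 note: 0% = agonist stimulated wells alone and 100% = agonist stimulated wells plus saturating reference antagonist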
Starred values were filed as active, the others as inactive; . = not tested or not shown. Compounds with a hit are over-represented: about 2.3% of the library has one in this group of screens.

SMILES	MC4R barr agon	MsrA inh	MsrA act	MC4R antag cAMP	cAMP nonselect	MC4R cAMP antag
CC(C)(C)OC(=O)[C@H](Cc1ccccc1)NC(=O)c1nc[nH]c1C(=O)NC1CCN(C(=O)OC(C)(C)C)CC1	5	0	1	37*	7	5
COc1ccc(CCCNC(=O)C2(C)Cc3c(-c4ccc(NC(C)=O)cc4)ccnc3O2)cc1 (stereo not drawn)	2	0	-3	34*	3	3
COC(=O)COc1ccc(S(=O)(=O)Nc2ccccc2C(=O)OC)cc1	-1	-1	-3	35*	21*	35*
Cc1cc(-c2ccccc2)nc(N/N=C/c2ccc(O)cc2)n1	-1	3	-1	10	.	.
O=C1CN(C(=O)Cn2ncc(Cl)c(Cl)c2=O)c2ccccc2N1	2	-1	-2	44*	20*	30*
O=C(COC(=O)c1cc(=O)[nH]c2ccccc12)NC1CCCCCCC1	-3	2	-3	7	.	.
CC[C@@]1(C(=O)OC)N[C@H](CN(C)S(=O)(=O)c2ccccc2)[C@@H]2C(=O)N(C)C(=O)[C@@H]21	-2	-1	0	13	.	.
O=C(CCc1nc(-c2ccccc2Cl)no1)NCCc1ccccc1	1	0	1	29*	-1	2
CC/C(C)=N\NC(=O)CNC(=O)c1ccc(Cl)cc1Cl	0	0	-3	31*	2	2
CC1CC(Nc2ccccc2)c2ccccc2N1C(=O)c1ccco1 (stereo not drawn)	3	1	-9	-3	.	.
COc1ccccc1CN1C[C@@H]2C[C@@H](C3=Cc4cccc(OC)c4OC3)N3CCC[C@@]23C1=O	0	1	-3	33*	4	0
CCCCNC(=O)N1CCc2[nH]c3ccccc3c2C1	0	-2	-6	5	.	.
NS(=O)(=O)c1ccc(CNC(=O)c2ccc(S(=O)(=O)C(F)F)cc2)cc1	-1	1	-1	18	.	.
Cc1ccc2c(CC(=O)OCC(=O)Nc3ccc(Cl)cn3)coc2c1	3	-2	0	17	.	.
O=C(COC(=O)[C@H](Cc1ccccc1)NC(=O)c1ccco1)NC(c1ccccc1)c1ccccc1	0	3	-2	32*	20*	36*
CCOC(=O)C(=O)Nc1cccc(C(=O)OCC)c1	0	0	-2	29*	1	2
N=C1/C(=C/c2cccn2-c2ccc([N+](=O)[O-])cc2)C(=O)N=C2SC=CN12	-2	0	2	-18	.	.
Cc1ccc2c(c1)CCCN2C(=O)c1ccncc1	1	1	-2	29*	-5	4
OCCN1CCN(C2Cc3cc(Cl)ccc3Sc3ccc(Cl)cc32)CC1 (stereo not drawn) (tested in a mixture with another compound)	9.3*	.	-2	2	.	.
COCC(C)NC(C(=O)Nc1cccc(C(C)=O)c1)c1ccccc1 (stereo not drawn)	1	-1	-5	3	.	.
C[C@@H]1CCCCO[C@@H](CN(C)Cc2ccccc2)[C@@H](C)CN([C@H](C)CO)C(=O)c2cc(N(C)C)ccc2O1	3	1	-10	5	.	.
Cn1c(=O)c2cc(NC(=O)CCc3ccc(O)cc3)ccc2n1Cc1cccc(C(F)(F)F)c1	1	0	-4	6	.	.
O=C(CN1CCC(Cc2ccccc2)CC1)NC(=O)NC1CCCCC1	0	0	-1	1	.	.
Cc1ccc(Cn2ccsc2=NC(=O)CCl)cc1	15*	-1	-1	9	.	.
CCOC(=O)Cn1c(=O)oc2cc(S(=O)(=O)N3CCc4ccccc43)ccc21	1	-2	1	30*	11	13
CC1(C)CC2CC(C)(CN2C(=S)NC(=O)c2ccccc2Cl)C1 (stereo not drawn)	-1	0	-5	3	.	.
Cc1cc2nc(C)n(CCCN)c2cc1C	0	0	-3	-5	.	.
Cc1ccc(S(=O)(=O)N(C)CC(=O)OCC(=O)N2CCN(c3ccccc3)CC2)cc1	-1	0	-2	33*	20*	21
Cc1ccc(C(=O)C(OC(=O)CN2C(=O)c3ccccc3C2=O)c2ccccc2)cc1 (stereo not drawn)	0	1	0	-1	.	.

Screens (PubChem)
